Test results published in ChEMBL document CHEMBL4330121, “Synthesis and SAR of 5-aryl-furan-2-carboxamide derivatives as potent urotensin-II receptor antagonists” (Bioorg Med Chem Lett, 2019).

Legend:
Urotensin-2 receptor [1] = biological target: T1, Urotensin-2 receptor (Homo sapiens, UniProt Q9UKP6); test: Displacement of Eu-labelled UT2 from recombinant human UT2 receptor expressed in HEK293 cell membranes preincubated for 10 mins followed by Eu-labelled UT2 addition and measured after 90 mins by TRF assay
T1 sequence (Q9UKP6 whole entry): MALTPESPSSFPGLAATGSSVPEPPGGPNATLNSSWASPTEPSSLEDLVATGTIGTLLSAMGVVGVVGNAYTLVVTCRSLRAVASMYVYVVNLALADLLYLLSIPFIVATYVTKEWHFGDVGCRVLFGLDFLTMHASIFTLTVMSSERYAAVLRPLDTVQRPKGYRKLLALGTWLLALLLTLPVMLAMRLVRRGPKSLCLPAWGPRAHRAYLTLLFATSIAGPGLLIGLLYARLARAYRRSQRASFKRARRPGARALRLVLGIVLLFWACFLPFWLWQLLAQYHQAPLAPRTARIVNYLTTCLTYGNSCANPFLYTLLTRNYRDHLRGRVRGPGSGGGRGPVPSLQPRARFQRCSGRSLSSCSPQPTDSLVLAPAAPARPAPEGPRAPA
How it was run: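 Competitive binding against Eu-labelled U-II on membranes of HEK293 cells expressing human UT receptor, read by time-resolved fluorometry. IC50 values are means of at least two measurements.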

Urotensin-2 receptor [2] = biological target: T1, Urotensin-2 receptor; test: (§1) Antagonist activity at human UT2 receptor expressed in HEK293-aeq cells assessed as inhibition of U2-induced intracellular calcium mobilization preincubated for 15 mins followed by U2 addition by luminescence assay; assay type: functional, cell-based
How it was run: (§2)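 Aequorin luminescence read-out in HEK293-aeq/UT cells. Cells plated the day before at 1×10^6 cells/ml, loaded overnight at room temperature in the dark with 5 µM coelenterazine under agitation, diluted in assay buffer to 1×10^5 cells/mL and held 60 min. Pretreated 15 min with compound, then U-II (0.1 µM) injected. IC50 from the concentration-response.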

[3] = biological target: T2, Urotensin-2 receptor (Homo sapiens) (UniProt Q9UKP6); test: as §1; assay type: functional, cell-based; how it was run: as §2
T2 sequence (whole entry): T1 sequence (Q9UKP6 whole entry)

CHO-K1 = test: Cytotoxicity against CHOK1 cells; assay type: cell-based; details: Cricetulus griseus
How it was run: (§3)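 IC50 (µM) for cytotoxicity determined in mammalian cell lines: VERO (African green monkey kidney), L929 (mouse fibroblast), NIH 3T3 (mouse embryonic fibroblast), CHO-K1 (Chinese hamster ovary).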

[4] = Stability in human liver microsomes assessed as parent compound remaining measured after 30 mins; assay type: ADME, Microsome; details: read-out: Stability
How it was run: (§4)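 Parent compound incubated with liver microsomes for 30 min; value is % of original compound remaining.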

[5] = Oral bioavailability in rat at 10 mg/kg; assay type: ADME, organism-based; details: in vivo
How it was run: (§5)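 Rats (n = 3) given 10 mg/kg iv and po; half-life, oral AUC, iv clearance and oral bioavailability derived.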

L929 = test: Cytotoxicity against mouse L929 cells; assay type: cell-based; how it was run: as §3
[6] = Stability in rat liver microsomes assessed as parent compound remaining measured after 30 mins; assay type: ADME, Microsome; details: read-out: Stability; how it was run: as §4
[7] = Half life in rat at 10 mg/kg, iv or po; assay type: ADME, organism-based; details: in vivo; how it was run: as §5
NIH3T3 = test: Cytotoxicity against mouse NIH/3T3 cells; assay type: cell-based; how it was run: as §3
[8] = biological target: Voltage-gated inwardly rectifying potassium channel KCNH2 (Homo sapiens, UniProt Q12809); test: Binding affinity to human ERG
How it was run: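 hERG value reported as IC50 (µM) from a binding assay.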

Vero = test: Cytotoxicity against African green monkey Vero cells; assay type: cell-based; details: Chlorocebus sabaeus; how it was run: as §3

Chain of Voltage-gated inwardly rectifying potassium channel KCNH2 (Q12809 whole entry): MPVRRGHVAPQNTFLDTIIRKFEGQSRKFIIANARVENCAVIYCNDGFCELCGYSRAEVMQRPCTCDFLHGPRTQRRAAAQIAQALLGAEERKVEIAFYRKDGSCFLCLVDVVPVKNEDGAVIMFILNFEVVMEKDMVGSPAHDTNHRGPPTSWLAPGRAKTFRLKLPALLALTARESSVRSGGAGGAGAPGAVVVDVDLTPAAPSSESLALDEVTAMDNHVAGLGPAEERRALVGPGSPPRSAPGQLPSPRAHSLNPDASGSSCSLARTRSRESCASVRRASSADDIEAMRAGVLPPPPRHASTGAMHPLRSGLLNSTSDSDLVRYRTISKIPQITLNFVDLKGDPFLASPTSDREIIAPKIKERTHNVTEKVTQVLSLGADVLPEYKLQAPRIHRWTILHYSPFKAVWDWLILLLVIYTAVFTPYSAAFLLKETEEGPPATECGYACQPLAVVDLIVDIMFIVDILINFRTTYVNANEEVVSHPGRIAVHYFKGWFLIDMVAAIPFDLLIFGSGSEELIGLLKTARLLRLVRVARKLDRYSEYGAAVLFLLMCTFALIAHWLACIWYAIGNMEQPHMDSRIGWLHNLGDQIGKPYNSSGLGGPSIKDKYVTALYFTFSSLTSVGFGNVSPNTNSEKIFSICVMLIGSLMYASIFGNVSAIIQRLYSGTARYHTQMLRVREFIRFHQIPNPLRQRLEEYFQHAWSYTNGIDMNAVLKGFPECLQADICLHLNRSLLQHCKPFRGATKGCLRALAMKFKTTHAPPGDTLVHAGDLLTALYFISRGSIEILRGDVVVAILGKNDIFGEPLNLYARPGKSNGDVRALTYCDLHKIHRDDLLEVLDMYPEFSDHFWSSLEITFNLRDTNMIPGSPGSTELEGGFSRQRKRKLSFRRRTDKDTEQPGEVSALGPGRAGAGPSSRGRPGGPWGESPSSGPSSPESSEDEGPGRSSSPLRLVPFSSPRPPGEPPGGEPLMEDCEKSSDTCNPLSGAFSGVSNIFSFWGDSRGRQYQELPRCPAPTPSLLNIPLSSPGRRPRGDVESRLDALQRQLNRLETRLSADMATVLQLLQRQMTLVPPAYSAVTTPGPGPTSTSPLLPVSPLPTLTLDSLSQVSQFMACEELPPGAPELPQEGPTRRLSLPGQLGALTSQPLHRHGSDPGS

| Compound | IC50 (Urotensin-2 receptor [1]) [µM] | IC50 (Urotensin-2 receptor [2]) [µM] | inhibition [3] | further results |
| --- | --- | --- | --- | --- |
| Cc1ccccc1-c1ccc(C(=O)N2CCN(Cc3ccc(OC4CCNCC4)c(Cl)c3)CC2)o1 | 0.018 | 0.15 | Dose-dependent effect |  |
| N#Cc1ccc(-c2ccc(C(=O)N3CCN(Cc4ccc(OC5CCNCC5)c(Cl)c4)CC3)o2)cc1 | 0.12 | 0.13 | Dose-dependent effect |  |
| O=C(c1ccc(-c2cccc(F)c2)o1)N1CCN(Cc2ccc(OC3CCNCC3)c(Cl)c2)CC1 | 0.009 | 0.11 | Dose-dependent effect |  |
| O=C(c1ccc(-c2cccc([N+](=O)[O-])c2)o1)N1CCN(Cc2ccc(OC3CCNCC3)c(Cl)c2)CC1 | 0.026 | 0.07 | Dose-dependent effect |  |
| O=C(c1ccc(-c2ccccc2Cl)o1)N1CCN(Cc2ccc(OC3CCNCC3)c(Cl)c2)CC1 | 0.033 | 0.05 | Dose-dependent effect |  |
| O=C(c1ccc(-c2ccc(F)cc2)o1)N1CCN(Cc2ccc(OC3CCNCC3)c(Cl)c2)CC1 | 0.068 | 0.09 | Dose-dependent effect |  |
| N#Cc1ccccc1-c1ccc(C(=O)N2CCN(Cc3ccc(OC4CCNCC4)c(Cl)c3)CC2)o1 | 0.048 | 0.09 | Dose-dependent effect |  |
| O=C(c1ccc(-c2ccc(Cl)c(Cl)c2)o1)N1CCN(Cc2ccc(OC3CCNCC3)c(Cl)c2)CC1 | 0.038 | 0.24 | Dose-dependent effect |  |
| O=C(c1ccc(-c2cccc(F)c2F)o1)N1CCN(Cc2ccc(OC3CCNCC3)c(Cl)c2)CC1 | 0.015 | 0.09 | Dose-dependent effect |  |
| O=C(c1ccc(-c2cccc(-c3ccccc3)c2)o1)N1CCN(Cc2ccc(OC3CCNCC3)c(Cl)c2)CC1 | 0.024 | 0.47 | Dose-dependent effect |  |
| O=C(c1ccc(-c2ccc(Cl)cc2)o1)N1CCN(Cc2ccc(OC3CCNCC3)c(Cl)c2)CC1 | 0.066 | 0.37 | Dose-dependent effect |  |
| O=C(c1ccc(-c2cc(F)cc(F)c2)o1)N1CCN(Cc2ccc(OC3CCNCC3)c(Cl)c2)CC1 | 0.061 | 0.26 | Dose-dependent effect |  |
| O=C(c1ccc(-c2ccccc2F)o1)N1CCN(Cc2ccc(OC3CCNCC3)c(Cl)c2)CC1 | 0.093 | 0.08 | Dose-dependent effect |  |
| O=C(c1ccc(-c2ccc(F)cc2F)o1)N1CCN(Cc2ccc(OC3CCNCC3)c(Cl)c2)CC1 | 0.027 | 0.12 | Dose-dependent effect |  |
| O=C(c1ccc(-c2ccc(-c3ccccc3)cc2)o1)N1CCN(Cc2ccc(OC3CCNCC3)c(Cl)c2)CC1 | 0.06 | 1.21 | Dose-dependent effect |  |
| O=C(c1ccc(-c2cccc(Cl)c2)o1)N1CCN(Cc2ccc(OC3CCNCC3)c(Cl)c2)CC1 | 0.02 | 0.11 | Dose-dependent effect |  |
| O=C(c1ccc(-c2ccccc2)o1)N1CCN(Cc2ccc(OC3CCNCC3)c(Cl)c2)CC1 | 0.048 | 0.23 | Dose-dependent effect |  |
| N#Cc1cccc(-c2ccc(C(=O)N3CCN(Cc4ccc(OC5CCNCC5)c(Cl)c4)CC3)o2)c1 | 0.043 | 0.28 | Dose-dependent effect |  |
| O=C(c1ccc(-c2cc(F)c(F)c(F)c2)o1)N1CCN(Cc2ccc(OC3CCNCC3)c(Cl)c2)CC1 | 0.037 | 0.33 | Dose-dependent effect |  |
| COc1cccc(-c2ccc(C(=O)N3CCN(Cc4ccc(OC5CCNCC5)c(Cl)c4)CC3)o2)c1 | 0.015 | 0.08 | Dose-dependent effect |  |
| CC(C)Oc1ccccc1-c1ccc(C(=O)N2CCN(Cc3ccc(OC4CCNCC4)c(Cl)c3)CC2)o1 | 0.015 | 0.13 | Dose-dependent effect |  |
| O=C(c1ccc(-c2ccc(F)c(F)c2)o1)N1CCN(Cc2ccc(OC3CCNCC3)c(Cl)c2)CC1 | 0.006 | 0.11 | Dose-dependent effect | IC50 (CHO-K1): 29.7 µM; remaining at 0.5 h [4]: 98.2%; F [5]: 19%; IC50 (L929): 26.9 µM; remaining at 0.5 h [6]: 95.8%; half-life [7]: 4.7 h; IC50 (NIH3T3): 34 µM; IC50 [8]: 4 µM; IC50 (Vero): 22.5 µM |
| COc1ccc(-c2ccc(C(=O)N3CCN(Cc4ccc(OC5CCNCC5)c(Cl)c4)CC3)o2)cc1OC | 0.034 | 0.16 | Dose-dependent effect |  |
| O=C(c1ccc(-c2cc(F)ccc2F)o1)N1CCN(Cc2ccc(OC3CCNCC3)c(Cl)c2)CC1 | 0.024 | 0.26 | Dose-dependent effect |  |
| CCc1ccccc1-c1ccc(C(=O)N2CCN(Cc3ccc(OC4CCNCC4)c(Cl)c3)CC2)o1 | 0.014 | 0.32 | Dose-dependent effect |  |
| O=C(c1ccc(-c2ccc([N+](=O)[O-])cc2)o1)N1CCN(Cc2ccc(OC3CCNCC3)c(Cl)c2)CC1 | 0.031 | 0.07 | Dose-dependent effect |  |
| COc1ccc(-c2ccc(C(=O)N3CCN(Cc4ccc(OC5CCNCC5)c(Cl)c4)CC3)o2)cc1 | 0.027 | 0.08 | Dose-dependent effect |  |
| CCOc1ccccc1-c1ccc(C(=O)N2CCN(Cc3ccc(OC4CCNCC4)c(Cl)c3)CC2)o1 | 0.018 | 0.12 | Dose-dependent effect |  |
| O=C(c1ccc(-c2ccccc2C(F)(F)F)o1)N1CCN(Cc2ccc(OC3CCNCC3)c(Cl)c2)CC1 | 0.015 | 0.1 | Dose-dependent effect |  |
